In the library only some 4.9% were active in any assay of this set; here they are far more common.
STAT3 act = IL-6 driven STAT3 reporter potentiators, primary screen, U3A cells, luciferase, luminescence, MLSCN library | 0.91% of 190,000 active | activation (% of control), % at 5.6 µM | IL-6 STAT3-luciferase reporter; 100% = signal with IL-6 EC80 alone | AID 871, 2007;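 active = activation above the screen-wide mean of compound activation plus 3 SD, cut at about 130% in these data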;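 also: 0% = background luminescence of wells with medium and substrate only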
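Assay system – human STAT1-deficient U3A cells with stable STAT3-luciferase reporter · Also added – IL-6 (33 ng/mL) · Schedule – compound 1 h, then IL-6 6 h at 37 °C · Technique – reporter luminescence signal · Evaluation – % activation versus median of IL-6-stimulated wells · Benchmarks – IL-6-only wells as 100% reference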
STAT3 blocker = IL-6 driven STAT3 reporter inhibitors, primary screen, U3A cells, luciferase, luminescence, MLSCN library; IL-6 STAT3-luciferase reporter; host cell line lacks STAT1; inhibition, % at 5.5 µM; 0.89% of 190,000 active; AID 862, 2007;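 active = inhibition above the mean inhibition across all screened compounds plus 3 SD, cut at about 44% in these data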;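 also: 0% = DMSO only wells and 100% = 100 µM nifuroxazide control wells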
NF-kB neuron act = activators of NF-kB expression in neurons, primary screen, cell-based, HTS; human neuronal cells, NF-kB reporter expression; stronger effect = higher value; fold change at 12.5 µM; 1.6% of 190,000 active; AID 1239, 2008; in the data active = fold change above about 3.3
STAT1 blocker = STAT1 signaling inhibitors, primary screen, cell-based, HTS, luciferase reporter; NIH 3T3 STAT1-luciferase reporter, IFN-gamma, luminescence; inhibition, % at 5.5 µM; 0.35% of 200,000 active;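 active = inhibition above a set limit, the mean inhibition across all tested compounds plus 3 SD, cut at about 34% in these data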;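 also: 0% = IFN-gamma with DMSO and 100% = IFN-gamma with 300 µM nifuroxazide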
STAT1 activator = STAT1 signaling activators, primary screen, cell-based, HTS, luciferase reporter. NIH 3T3 STAT1-luciferase reporter, IFN-gamma, luminescence; 100% = IFN-gamma alone, no compound. activation (% of control), % at 5.5 µM. 2.6% of 200,000 active;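 active = activation above the screen-wide mean activation plus 3 SD, cut at about 130% in these data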;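 also: raw ratio to IFN-gamma control signal so 100% means no change and 0% no light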
APP 5'UTR act = activators of APP 5'UTR luciferase reporter, primary screen, SH-SY5Y cells. SH-SY5Y APP 5'UTR luciferase reporter, luminescence; zero percent = DMSO vehicle wells. AID 1276, 2008. activation, % at 2 µM. 1% of 190,000 active;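 active = activation above a set limit, based on mean plus 3 SD of controls, cut at about 140% in these data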
* = called active by the depositor; x = not tested or not shown.

SMILES	STAT3 act	STAT3 blocker	NF-kB neuron act	STAT1 blocker	STAT1 activator	APP 5'UTR act
c1ccc(-c2nnc(-c3ccccc3)o2)cc1	99	4	4.6*	-43	139*	163*
Cc1ccc(-c2nc3ccccn3c2C=O)cc1	107	0	3.1	-37	132*	58
Cc1cccnc1NC(=S)NC(=O)c1cccs1	154*	-50	5*	-82	174*	198*
Oc1ccccc1OCc1nc2ccccc2s1	87	17	3.4*	-7	107	154*
O=C(NC1=NCCS1)c1cc(-c2ccc(-c3ccccc3)cc2)nc2ccccc12	105	-11	1.3	-39	135*	67
CN(c1ccccc1)S(=O)(=O)c1ccc(NC(=O)c2ccco2)cc1	97	14	0.94	-37	132*	10
CC(C)CCn1cnc2c(cnn2-c2ccc(F)cc2)c1=O	99	2	1.8	-33	130*	18
Brc1ccc(Nc2nc(-c3cccnc3)cs2)cc1	165*	-72	1.1	-38	131*	47
O=C(CSc1nc(-c2ccc(F)cc2)cc(C(F)(F)F)n1)Nc1ccc2c(c1)OCO2	98	2	1.1	10	91	0
CCOC(=O)c1c(NC(=O)CSc2nnc3ccccn23)sc2c1CCC2	92	8	1.2	0	101	0
O=C(CCc1ccccc1)Nc1ccc(Cl)cn1	101	4	1.9	-33	130*	-75
CC1CCCC(C)N1c1nnc(NC(=O)c2cc(-c3ccc(Br)cc3)on2)s1 (centres undefined)	98	12	1.4	8	92	15
CSCCC(=O)Nc1nc(-c2ccccn2)cs1	105	-1	0.95	-6	105	-7
COc1ccc(N=Cc2oc3ccc4ccccc4c3c2O)cc1	134*	-29	2.3	-29	128	57
COC(=O)c1cc(Cl)cc(Cl)c1OS(=O)(=O)N(C)C	110	-4	1.1	0	99	-7
CNC(=O)C1C(=S)NC(N)=C(C#N)C1c1ccccc1 (centres undefined)	90	18	1.3	5	95	-21
Cn1c(-c2ccc(Br)o2)nc2cc(Br)ccc21	109	-4	5.3*	-42	138*	x
COc1ccc(OC)c(C(O)c2coc3ccc(O)c(CN4CCOCC4)c23)c1 (centres undefined)	99	5	1.3	9	90	7
Cn1c(NCc2c(O)ccc3ccccc23)nc2ccccc21	110	-5	0.83	-2	102	-11
O=C(NCCSc1c[nH]c2ccccc12)c1c(F)cccc1F	x	x	1.2	-10	108	-1
Cc1nc2sc(-c3ccccc3)nn2c(=O)c1Br	91	17	4.5*	-51	147*	112
COc1cccc(CSc2ccc(S(=O)(=O)N3CCOCC3)cc2C(=O)NCC2CCCO2)c1OC (centres undefined)	102	9	1	-3	102	-5
COc1ccc(C(=O)Nc2cc(C)on2)cc1S(=O)(=O)N1CC(c2ccccc2)CC1=O (centres undefined)	104	6	0.88	-1	100	14
Cn1cc(S(=O)(=O)N2CCCC(C(=O)O)C2)cn1 (centres undefined)	92	10	1.2	0	100	15
COc1ccc(-n2cnc3ccccc32)cc1	118	-15	1.1	-9	108	22
CCc1cccc2c(C(=O)COC(=O)c3ccc([N+](=O)[O-])s3)c[nH]c12	98	2	1	25	78	-1
COc1ccc(NC(=O)Nc2cccs2)cc1Cl	98	13	1.6	-34	130*	75
CCOC(=O)N1CCN(S(=O)(=O)c2cc(OCC(=O)NC3CCCCC3)c(C)cc2Cl)CC1	97	6	0.51	14	87	-25
CCCSc1nc2cc(C)c(C)cc2n1CC(C)O (centres undefined)	101	7	1	-10	108	33
Cc1ccc2oc(-c3ccccc3)c(C(=O)O)c(=O)c2c1	123	-24	4*	-27	124	166*
